Measurements reported in ChEMBL document CHEMBL3085652, “Synthesis and antiproliferative activity of α-branched α,β-unsaturated ketones” (2013).

Assays:
Format in all cases: functional
WiDr = assay: Growth inhibition of human WiDr cells after 48 hrs by SRB assay
Outline: (§1)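 Cells from an academic source, kept in 25 cm² flasks in RPMI 1640 with 5% heat-inactivated fetal calf serum. Dosing began day 1 after plating, in triplicate at several dilutions across […]. Vehicle controls got DMSO 0.25% v/v. After 48 h exposure, cells were fixed with ice-cold 50% w/v TCA for 60 min at 4 °C and stained by SRB. OD was read at 492 nm, corrected for medium-only background, and GI50 was derived from dose-response data.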

T47D = assay: Growth inhibition of human T47D cells after 48 hrs by SRB assay; outline: as §1
SW1573 = assay: Growth inhibition of human SW1573 cells after 48 hrs by SRB assay; conditions: SW1573, 48 h; outline: as §1
HeLa = assay: Growth inhibition of human HeLa cells after 48 hrs by SRB assay; outline: as §1
[1] = Growth inhibition of human HBL100 cells after 48 hrs by SRB assay; conditions: HBL-100, 48 h; outline: as §1

GI50 (T47D)	GI50 (SW1573)	GI50 (HeLa)	SMILES	GI50 (WiDr)	GI50 [1]
15 µM	10 µM	21 µM	O=C(/C=C/C1CCCCC1)c1ccccc1	21 µM	18 µM
14 µM	12 µM	18 µM	O=C(/C=C/c1ccc(Cl)cc1Cl)c1ccccc1	20 µM	17 µM
29 µM	23 µM	30 µM	O=C(/C(=C/C1CCCCC1)CCl)c1ccccc1	22 µM	22 µM
18 µM	3.6 µM	23 µM	O=C(/C(=C/c1ccccc1)CCl)c1ccccc1	18 µM	12 µM
17 µM	3.9 µM	22 µM	O=C(/C(=C/c1ccc(Cl)cc1)CCl)c1ccccc1	19 µM	3.2 µM
6.3 µM	3.8 µM	15 µM	O=C(/C(=C/c1ccc(Cl)cc1Cl)CCl)c1ccccc1	13 µM	3.1 µM
39 µM	29 µM	47 µM	O=C(/C(=C/C1CCCCC1)c1ccccc1)c1ccccc1	34 µM	57 µM
74 µM	64 µM	63 µM	O=C(/C(=C\C1CCCCC1)c1ccccc1)c1ccccc1	64 µM	59 µM
52 µM	41 µM	47 µM	O=C(/C(=C\c1ccc(Cl)cc1Cl)c1ccccc1)c1ccccc1	46 µM	> 100 µM
22 µM	19 µM	21 µM	CC(=O)OC/C(=C\C1CCCCC1)C(=O)c1ccccc1	21 µM	21 µM
89 µM	77 µM	50 µM	CCC(/C=C(\COC(C)=O)C(=O)c1ccccc1)CC	52 µM	> 100 µM
16 µM	4.8 µM	20 µM	CC(=O)OC/C(=C\c1ccccc1)C(=O)c1ccccc1	17 µM	17 µM
15 µM	3 µM	19 µM	C=C(C/C(=C\c1ccccc1)C(=O)c1ccccc1)C(=O)c1ccccc1	18 µM	10 µM
5.3 µM	2.6 µM	3.2 µM	CC(=O)OC/C(=C\c1ccc(Cl)cc1)C(=O)c1ccccc1	4.8 µM	2.3 µM
19 µM	6.1 µM	22 µM	C=C(C/C(=C\c1ccc(Cl)cc1)C(=O)c1ccccc1)C(=O)c1ccccc1	20 µM	17 µM
14 µM	4.2 µM	25 µM	CC(=O)OC/C(=C\c1ccc(F)cc1)C(=O)c1ccccc1	13 µM	17 µM
15 µM	3.5 µM	18 µM	C=C(C/C(=C\c1ccc(F)cc1)C(=O)c1ccccc1)C(=O)c1ccccc1	19 µM	14 µM
19 µM	14 µM	24 µM	CC(=O)OC/C(=C/c1ccccc1Cl)C(=O)c1ccccc1	22 µM	21 µM
17 µM	14 µM	20 µM	CC(=O)OC/C(=C\c1ccccc1Br)C(=O)c1ccccc1	21 µM	22 µM
18 µM	21 µM	19 µM	CC(=O)OC/C(=C/c1ccccc1Br)C(=O)c1ccccc1	18 µM	21 µM
18 µM	6.1 µM	22 µM	CC(=O)OC/C(=C\c1ccccc1F)C(=O)c1ccccc1	19 µM	17 µM

GI50 (T47D)	GI50 (SW1573)	GI50 (HeLa)	SMILES	GI50 (WiDr)	GI50 [1]
14 µM	3.5 µM	20 µM	C=C(C/C(=C\c1ccccc1F)C(=O)c1ccccc1)C(=O)c1ccccc1	17 µM	15 µM
9.5 µM	3.5 µM	16 µM	CC(=O)OC/C(=C\c1ccc(Cl)cc1Cl)C(=O)c1ccccc1	14 µM	3.1 µM
20 µM	22 µM	22 µM	CC(=O)OC/C(=C/c1ccc(Cl)cc1Cl)C(=O)c1ccccc1	19 µM	23 µM
16 µM	3.8 µM	26 µM	CC(=O)OC/C(=C\c1ccc([N+](=O)[O-])cc1)C(=O)c1ccccc1	23 µM	10 µM
36 µM	32 µM	36 µM	CC(=O)OC/C(=C/c1ccc([N+](=O)[O-])cc1)C(=O)c1ccccc1	83 µM	41 µM
21 µM	18 µM	25 µM	CC(=O)OC/C(=C\c1ccccc1[N+](=O)[O-])C(=O)c1ccccc1	18 µM	26 µM
52 µM	> 100 µM	78 µM	CC(=O)OC/C(=C/c1ccccc1[N+](=O)[O-])C(=O)c1ccccc1	> 100 µM	> 100 µM
0.37 µM	0.45 µM	0.32 µM	C=C(C/C(=C\c1ccc(OC)cc1)C(=O)c1ccccc1)C(=O)c1ccccc1	0.47 µM	0.53 µM
20 µM	17 µM	24 µM	O=C(OC/C(=C\C1CCCCC1)C(=O)c1ccccc1)c1ccccc1	19 µM	23 µM
17 µM	3.3 µM	20 µM	O=C(OC/C(=C\c1ccc(Cl)cc1Cl)C(=O)c1ccccc1)c1ccccc1	17 µM	3.1 µM
5.4 µM	29 µM	8.3 µM	O=C(OC/C(=C/c1ccc(Cl)cc1Cl)C(=O)c1ccccc1)c1ccccc1	8.7 µM	26 µM
16 µM	4.3 µM	22 µM	O=C(OC/C(=C\c1ccccc1[N+](=O)[O-])C(=O)c1ccccc1)c1ccccc1	18 µM	3.9 µM
18 µM	> 100 µM	30 µM	O=C(OC/C(=C/c1ccccc1[N+](=O)[O-])C(=O)c1ccccc1)c1ccccc1	21 µM	> 100 µM
18 µM	18 µM	24 µM	CC(=O)OC/C(=C\C1CCCCC1)C(=O)c1ccc(Cl)cc1	21 µM	31 µM
5.4 µM	3.4 µM	19 µM	CC(=O)OC/C(=C\c1ccc(Cl)cc1)C(=O)c1ccc(Cl)cc1	18 µM	4 µM
12 µM	5.3 µM	5.7 µM	CC(=O)OC/C(=C/c1ccc(Cl)cc1)C(=O)c1ccc(Cl)cc1	17 µM	16 µM
17 µM	5.3 µM	21 µM	C=C(C/C(=C\c1ccc(Cl)cc1)C(=O)c1ccc(Cl)cc1)C(=O)c1ccc(Cl)cc1	24 µM	16 µM
5.2 µM	3.4 µM	4.6 µM	CC(=O)OC/C(=C\c1ccc(Cl)cc1Cl)C(=O)c1ccc(Cl)cc1	8.1 µM	3.2 µM
20 µM	21 µM	19 µM	CC(=O)OC/C(=C/c1ccc(Cl)cc1Cl)C(=O)c1ccc(Cl)cc1	20 µM	22 µM
22 µM	15 µM	3.3 µM	COc1cc([C@@H]2c3cc4c(cc3[C@@H](O[C@@H]3O[C@@H]5CO[C@@H](C)O[C@H]5[C@H](O)[C@H]3O)[C@H]3COC(=O)[C@H]23)OCO4)cc(OC)c1O [ETOPOSIDE]	23 µM	1.4 µM
